Assay results published in ChEMBL document CHEMBL4610031, “Design, synthesis and biological evaluation of Proteolysis Targeting Chimeras (PROTACs) as a BTK degraders with improved pharmacokinetic properties” (Bioorg Med Chem Lett, 2020).

Assays:
[1] = target: T1, Protein cereblon/Tyrosine-protein kinase BTK (Homo sapiens, UniProt Q06187+Q96SW2); assay: Protac activity at CRBN/BTK in human NAMALWA cells assessed as induction of BTK protein degradation incubated for 24 hrs by immunoblotting method; format: cell-based; conditions: namalva
In short: (§1)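 NAMALWA cells were grown in RPMI 1640 with 10% FBS, streptomycin and penicillin at 37 °C, 5% CO2. 2 × 10^6 cells per concentration were treated 24 h, rinsed in cold PBS, and lysed in Tris pH 8.0/deoxycholate/Triton X-100 with protease and phosphatase inhibitors.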
Target sequence in this assay (Q06187 whole entry): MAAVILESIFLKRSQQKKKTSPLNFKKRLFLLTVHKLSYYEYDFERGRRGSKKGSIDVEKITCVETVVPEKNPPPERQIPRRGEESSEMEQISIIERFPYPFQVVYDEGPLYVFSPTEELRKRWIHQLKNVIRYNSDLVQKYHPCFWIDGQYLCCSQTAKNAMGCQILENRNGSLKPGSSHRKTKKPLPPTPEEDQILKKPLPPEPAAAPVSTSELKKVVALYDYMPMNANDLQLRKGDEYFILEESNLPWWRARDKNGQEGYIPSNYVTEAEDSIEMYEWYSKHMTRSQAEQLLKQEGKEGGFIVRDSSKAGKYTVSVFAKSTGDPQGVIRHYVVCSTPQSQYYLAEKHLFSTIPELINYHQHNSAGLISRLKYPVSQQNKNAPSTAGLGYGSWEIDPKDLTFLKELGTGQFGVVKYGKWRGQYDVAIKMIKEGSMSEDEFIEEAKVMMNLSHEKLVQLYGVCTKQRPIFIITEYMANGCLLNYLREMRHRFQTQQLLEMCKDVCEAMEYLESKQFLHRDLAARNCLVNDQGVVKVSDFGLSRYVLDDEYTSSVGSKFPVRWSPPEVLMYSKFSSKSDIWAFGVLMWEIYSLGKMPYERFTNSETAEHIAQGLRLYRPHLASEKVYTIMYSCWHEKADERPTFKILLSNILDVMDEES
Target sequence in this assay (Q96SW2 whole entry): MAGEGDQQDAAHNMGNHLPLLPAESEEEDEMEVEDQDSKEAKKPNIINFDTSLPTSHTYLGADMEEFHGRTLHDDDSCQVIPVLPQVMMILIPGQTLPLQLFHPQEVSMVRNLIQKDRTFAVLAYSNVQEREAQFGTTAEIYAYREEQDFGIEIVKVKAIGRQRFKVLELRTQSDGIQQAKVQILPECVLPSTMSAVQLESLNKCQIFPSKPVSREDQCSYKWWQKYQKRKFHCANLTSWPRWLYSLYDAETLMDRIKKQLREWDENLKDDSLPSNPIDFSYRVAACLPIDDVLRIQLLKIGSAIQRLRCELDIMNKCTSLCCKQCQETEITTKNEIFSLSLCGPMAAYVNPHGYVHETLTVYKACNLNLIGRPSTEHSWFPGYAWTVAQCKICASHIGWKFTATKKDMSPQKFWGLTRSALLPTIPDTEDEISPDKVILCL

[2] = target: T1, Protein cereblon/Tyrosine-protein kinase BTK; assay: Protac activity at CRBN/BTK in human NAMALWA cells assessed as induction of BTK protein degradation incubated for 24 hrs by immunoblotting method relative to control; format: cell-based; conditions: NAMALVA; in short: as §1
Target sequence in this assay (Q06187 2-659 limits assumed): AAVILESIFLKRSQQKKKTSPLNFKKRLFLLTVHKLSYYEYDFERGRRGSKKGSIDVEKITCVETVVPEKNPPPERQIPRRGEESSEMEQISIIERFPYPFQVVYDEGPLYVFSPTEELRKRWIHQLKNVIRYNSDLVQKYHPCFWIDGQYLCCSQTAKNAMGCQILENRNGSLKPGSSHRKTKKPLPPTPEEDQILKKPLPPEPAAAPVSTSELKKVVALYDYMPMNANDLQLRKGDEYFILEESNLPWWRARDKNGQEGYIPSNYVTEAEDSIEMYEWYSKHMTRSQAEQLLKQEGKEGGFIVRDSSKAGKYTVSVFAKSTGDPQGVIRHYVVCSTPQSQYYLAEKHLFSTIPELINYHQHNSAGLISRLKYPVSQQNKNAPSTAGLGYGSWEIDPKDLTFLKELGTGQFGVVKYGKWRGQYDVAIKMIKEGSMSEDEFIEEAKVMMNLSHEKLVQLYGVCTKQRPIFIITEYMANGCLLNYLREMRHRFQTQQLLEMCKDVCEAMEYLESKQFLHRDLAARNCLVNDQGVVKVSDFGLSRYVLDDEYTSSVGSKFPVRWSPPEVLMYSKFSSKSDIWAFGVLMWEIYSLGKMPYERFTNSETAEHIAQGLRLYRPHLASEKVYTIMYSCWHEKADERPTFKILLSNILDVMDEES
Target sequence in this assay (Q96SW2 whole entry partner): as the sequence (Q96SW2 whole entry) above

[3] = Tmax in mouse at 1 mg/kg, iv; format: ADME, organism-based; conditions: in vivo
[4] = AUClast in mouse at 1 mg/kg, iv; format: ADME, organism-based; set-up: dose 1 mg/kg, time 0 - last, route intravenous; conditions: in vivo
[5] = target: T2, von Hippel-Lindau disease tumor suppressor/Tyrosine-protein kinase BTK (Homo sapiens, UniProt Q06187+P40337); assay: Protac activity at VHL/BTK in human NAMALWA cells assessed as induction of BTK protein degradation incubated for 24 hrs by immunoblotting method; format: cell-based; conditions: namalva; in short: as §1
Target sequence in this assay (Q06187 whole entry): as the sequence (Q06187 whole entry) above
Target sequence in this assay (P40337 whole entry): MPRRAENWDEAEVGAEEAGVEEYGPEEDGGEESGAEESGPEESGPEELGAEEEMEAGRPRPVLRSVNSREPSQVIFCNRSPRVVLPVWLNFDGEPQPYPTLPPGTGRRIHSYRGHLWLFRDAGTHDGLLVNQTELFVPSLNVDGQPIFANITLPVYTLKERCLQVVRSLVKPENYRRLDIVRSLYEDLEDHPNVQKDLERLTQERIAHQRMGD

[6] = target: T2, von Hippel-Lindau disease tumor suppressor/Tyrosine-protein kinase BTK; assay: Protac activity at VHL/BTK in human NAMALWA cells assessed as induction of BTK protein degradation incubated for 24 hrs by immunoblotting method relative to control; format: cell-based; conditions: NAMALVA; in short: as §1
Target sequence in this assay (P40337 whole entry partner): as the sequence (P40337 whole entry) above
Target sequence in this assay (Q06187 2-659 limits assumed): as the sequence (Q06187 2-659 limits assumed) above

Row | DC50 [1] [nM] | Emax [2] [%] | Tmax [3] [min] | AUClast [4] [ng·h/mL] | DC50 [5] [nM] | Emax [6] [%] | Compound
1 | 8.3 | 91 | 1.98 | 166 |  |  | Nc1ncnc2c1c(-c1ccc(Oc3ccccc3)cc1)nn2C1CCN(CCOCCOCCOc2ccc3c(c2)C(=O)N(C2CCC(=O)NC2=O)C3=O)CC1 (configuration not stated)
2 |  |  |  |  | > 1000 |  | Cc1ncsc1-c1ccc(CNC(=O)[C@@H]2C[C@@H](O)CN2C(=O)[C@H](C(C)C)N2Cc3ccccc3C2=O)c(OCCCOCCC(=O)N2CCC(n3nc(-c4ccc(Oc5ccccc5)cc4)c4c(N)ncnc43)CC2)c1
3 | 6.2 | 99 | 1.98 | 10.2 |  |  | Nc1ncnc2c1c(-c1ccc(Oc3ccccc3)cc1)nn2C1CCN(CCOCCOCC(=O)Nc2ccc3c(c2)C(=O)N(C2CCC(=O)NC2=O)C3=O)CC1 (configuration not stated)
4 |  |  |  |  | 162 | 50 | Cc1ncsc1-c1ccc(CNC(=O)[C@@H]2C[C@@H](O)CN2C(=O)[C@H](C(C)C)N2Cc3ccccc3C2=O)c(OCCCCOCCCCN2CCC(n3nc(-c4ccc(Oc5ccccc5)cc4)c4c(N)ncnc43)CC2)c1
5 | 7.9 | 95 | 1.98 | 405 |  |  | Nc1ncnc2c1c(-c1ccc(Oc3ccccc3)cc1)nn2C1CCN(CCOCCOCCOc2ccc3c(c2)CN(C2CCC(=O)NC2=O)C3=O)CC1 (configuration not stated)
6 |  |  |  |  | 374 | 49 | Cc1ncsc1-c1ccc(CNC(=O)[C@@H]2C[C@@H](O)CN2C(=O)[C@@H](NC(=O)COCCOCCN2CCC(n3nc(-c4ccc(Oc5ccccc5)cc4)c4c(N)ncnc43)CC2)C(C)(C)C)cc1
